From ChEMBL document CHEMBL4689842, “EUbOPEN Chemogenomics Library wave 1” (2021)

Tested on: Fibroblast
Assay: Multiplex assay against human fibroblast
Type: toxicity, cell-based
How it was run: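 At seeding, live cells were stained with Hoechst33342, BioTracker Green Microtubule Cytoskeleton Dye, MitoTracker Red and Annexin V Alexa Fluor 680. After compound addition they were imaged on a CQ1 microscope at 37°C and 5% CO2, and CellPathfinder machine-learning gating sorted them into Hoechst high-intensity objects or normal cells, with normal cells further split into healthy, pyknosed or fragmented nuclei and pyknosed cells into mitotic or apoptotic. Tubulin, mitochondrial-mass and membrane-permeability phenotypes are given as per cents of cells with healthy nuclei.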

[1] = 12 h, 1 µM, compound concentration 1 uM, replicate 1
[2] = 12 h, 1 µM, compound concentration 1 uM, replicate 2
[3] = 12 h, 10 µM, compound concentration 10 uM, replicate 1
[4] = 12 h, 10 µM, compound concentration 10 uM, replicate 2
[5] = 24 h, 1 µM, compound concentration 1 uM, replicate 1
[6] = 24 h, 1 µM, compound concentration 1 uM, replicate 2
[7] = 24 h, 10 µM, compound concentration 10 uM, replicate 1
[8] = 24 h, 10 µM, compound concentration 10 uM, replicate 2
[9] = 48 h, 1 µM, compound concentration 1 uM, replicate 1
[10] = 48 h, 1 µM, compound concentration 1 uM, replicate 2
[11] = 48 h, 10 µM, compound concentration 10 uM, replicate 1
[12] = 48 h, 10 µM, compound concentration 10 uM, replicate 2

SMILES: CC(C)(O)CNc1ncc(-c2ccnc(Nc3ccnc(Cl)c3)n2)c(CC2CC2)n1
- Population Apoptotic (%) [1]: 59%
- Population Fragmented Nuclei (%) [1]: 27%
- Population Healthy Nuclei (%) [1]: 46%
- Population Hoechst High Intensity Objects (%) [1]: 14%
- Population Membrane Permeable-Phenotype (%) [1]: 35%
- Population Mitochondria Different-Phenotype (%) [1]: 6%
- Population Mitotic Cells (%) [1]: 40%
- Population Normal (%) [1]: 85%
- Population Pyknosed Nuclei (%) [1]: 25%
- Population Tubulin-Different-Phenotype (%) [1]: 54%
- Total Cell Count [1]: 121
- Population Apoptotic (%) [2]: 9%
- Population Fragmented Nuclei (%) [2]: 9%
- Population Healthy Nuclei (%) [2]: 78%
- Population Hoechst High Intensity Objects (%) [2]: 5%
- Population Membrane Permeable-Phenotype (%) [2]: 5%
- Population Mitochondria Different-Phenotype (%) [2]: 17%
- Population Mitotic Cells (%) [2]: 90%
- Population Normal (%) [2]: 94%
- Population Pyknosed Nuclei (%) [2]: 12%
- Population Tubulin-Different-Phenotype (%) [2]: 14%
- Total Cell Count [2]: 97
- Population Apoptotic (%) [3]: 58%
- Population Fragmented Nuclei (%) [3]: 32%
- Population Healthy Nuclei (%) [3]: 24%
- Population Hoechst High Intensity Objects (%) [3]: 7%
- Population Membrane Permeable-Phenotype (%) [3]: 18%
- Population Mitochondria Different-Phenotype (%) [3]: 45%
- Population Mitotic Cells (%) [3]: 41%
- Population Normal (%) [3]: 92%
- Population Pyknosed Nuclei (%) [3]: 43%
- Population Tubulin-Different-Phenotype (%) [3]: 90%
- Total Cell Count [3]: 97
- Population Apoptotic (%) [4]: 15%
- Population Fragmented Nuclei (%) [4]: 10%
- Population Healthy Nuclei (%) [4]: 64%
- Population Membrane Permeable-Phenotype (%) [4]: 28%
- Population Mitochondria Different-Phenotype (%) [4]: 96%
- Population Mitotic Cells (%) [4]: 84%
- Population Pyknosed Nuclei (%) [4]: 26%
- Population Tubulin-Different-Phenotype (%) [4]: 100%
- Total Cell Count [4]: 93
- Population Apoptotic (%) [5]: 53%
- Population Fragmented Nuclei (%) [5]: 35%
- Population Healthy Nuclei (%) [5]: 51%
- Population Hoechst High Intensity Objects (%) [5]: 10%
- Population Membrane Permeable-Phenotype (%) [5]: 31%
- Population Mitochondria Different-Phenotype (%) [5]: 0%
- Population Mitotic Cells (%) [5]: 46%
- Population Normal (%) [5]: 90%
- Population Pyknosed Nuclei (%) [5]: 12%
- Population Tubulin-Different-Phenotype (%) [5]: 53%
- Total Cell Count [5]: 130
- Population Apoptotic (%) [6]: 20%
- Population Fragmented Nuclei (%) [6]: 11%
- Population Healthy Nuclei (%) [6]: 74%
- Population Hoechst High Intensity Objects (%) [6]: 4%
- Population Membrane Permeable-Phenotype (%) [6]: 10%
- Population Mitochondria Different-Phenotype (%) [6]: 20%
- Population Mitotic Cells (%) [6]: 80%
- Population Normal (%) [6]: 95%
- Population Pyknosed Nuclei (%) [6]: 15%
- Population Tubulin-Different-Phenotype (%) [6]: 16%
- Total Cell Count [6]: 136
- Population Apoptotic (%) [7]: 63%
- Population Fragmented Nuclei (%) [7]: 20%
- Population Healthy Nuclei (%) [7]: 32%
- Population Hoechst High Intensity Objects (%) [7]: 8%
- Population Membrane Permeable-Phenotype (%) [7]: 28%
- Population Mitochondria Different-Phenotype (%) [7]: 60%
- Population Mitotic Cells (%) [7]: 36%
- Population Normal (%) [7]: 91%
- Population Pyknosed Nuclei (%) [7]: 47%
- Population Tubulin-Different-Phenotype (%) [7]: 89%
- Total Cell Count [7]: 95
- Population Apoptotic (%) [8]: 47%
- Population Fragmented Nuclei (%) [8]: 14%
- Population Healthy Nuclei (%) [8]: 40%
- Population Hoechst High Intensity Objects (%) [8]: 14%
- Population Membrane Permeable-Phenotype (%) [8]: 47%
- Population Mitochondria Different-Phenotype (%) [8]: 89%
- Population Mitotic Cells (%) [8]: 52%
- Population Normal (%) [8]: 85%
- Population Pyknosed Nuclei (%) [8]: 44%
- Population Tubulin-Different-Phenotype (%) [8]: 100%
- Total Cell Count [8]: 105
- Population Apoptotic (%) [9]: 100%
- Population Fragmented Nuclei (%) [9]: 51%
- Population Healthy Nuclei (%) [9]: 46%
- Population Hoechst High Intensity Objects (%) [9]: 18%
- Population Membrane Permeable-Phenotype (%) [9]: 27%
- Population Mitochondria Different-Phenotype (%) [9]: 3%
- Population Mitotic Cells (%) [9]: 0%
- Population Normal (%) [9]: 81%
- Population Tubulin-Different-Phenotype (%) [9]: 24%
- Total Cell Count [9]: 143
- Population Apoptotic (%) [10]: 50%
- Population Fragmented Nuclei (%) [10]: 18%
- Population Healthy Nuclei (%) [10]: 78%
- Population Hoechst High Intensity Objects (%) [10]: 10%
- Population Membrane Permeable-Phenotype (%) [10]: 22%
- Population Mitochondria Different-Phenotype (%) [10]: 1%
- Population Mitotic Cells (%) [10]: 50%
- Population Normal (%) [10]: 89%
- Population Pyknosed Nuclei (%) [10]: 2%
- Population Tubulin-Different-Phenotype (%) [10]: 40%
- Total Cell Count [10]: 84
- Population Apoptotic (%) [11]: 54%
- Population Fragmented Nuclei (%) [11]: 49%
- Population Healthy Nuclei (%) [11]: 29%
- Population Hoechst High Intensity Objects (%) [11]: 15%
- Population Membrane Permeable-Phenotype (%) [11]: 12%
- Population Mitochondria Different-Phenotype (%) [11]: 41%
- Population Mitotic Cells (%) [11]: 45%
- Population Normal (%) [11]: 84%
- Population Pyknosed Nuclei (%) [11]: 21%
- Population Tubulin-Different-Phenotype (%) [11]: 93%
- Total Cell Count [11]: 123
- Population Apoptotic (%) [12]: 29%
- Population Fragmented Nuclei (%) [12]: 23%
- Population Healthy Nuclei (%) [12]: 58%
- Population Hoechst High Intensity Objects (%) [12]: 9%
- Population Membrane Permeable-Phenotype (%) [12]: 7%
- Population Mitochondria Different-Phenotype (%) [12]: 51%
- Population Mitotic Cells (%) [12]: 70%
- Population Normal (%) [12]: 90%
- Population Pyknosed Nuclei (%) [12]: 17%
- Population Tubulin-Different-Phenotype (%) [12]: 96%
- Total Cell Count [12]: 106
